The results in this text go back to ChEMBL document CHEMBL1142265, “Discovery of 4-aryl-4H-chromenes as a new series of apoptosis inducers using a cell- and caspase-based HTS assay. Part 5: modifications of the 2- and 3-positions” (Bioorg Med Chem Lett, 2008).

Assay [1] relates to HCT-116. Nature of the assay: Induction of apoptosis in human HCT116 cells assessed as caspase activation by HTS assay. The class given is functional, cell-based.
Assay [2] concerns T47D. Kind of assay: Induction of apoptosis in human T47D cells assessed as caspase activation by HTS assay. The class given is functional, cell-based.
Assay [3] deals with SNU-398. Nature of the assay: Induction of apoptosis in human SNU398 cells assessed as caspase activation by HTS assay. The class given is functional, cell-based.
The nature of assay [4]: Inhibition of tubulin polymerization.
For assay [5], the system named is SNU-398. Kind of assay: Growth inhibition of human SNU398 cells. The class given is functional. In short, it runs like this:
(§1)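 GI50 from a cell growth inhibition assay in T47D, HCT116 and SNU398 cells, run in 96-well format following an earlier protocol. Values are means of three or more experiments ± SEM.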

Assay [6] has as its system T47D. Nature of the assay: Growth inhibition of human T47D cells. The class given is functional. In short, it runs like this:
as §1

The subject of assay [7] is HCT-116. Nature of the assay: Growth inhibition of human HCT116 cells. The class given is functional. In outline:
as §1

Usually EC50 stands for the concentration at which the effect is half-maximal. Turning to `COc1cc(C2C(C#N)=C(N3C(=O)CCC3=O)Oc3cc(N(C)C)ccc32)cc(Br)c1OC` (stereo unspecified), the 50% effective concentration (EC50) in the assay with HCT-116 [1] was found to be 420 nM; in the assay with T47D [2], 250 nM; with SNU-398 [3] it was 190 nM.
In general, IC50 refers to the concentration that gives 50% inhibition. Low values mean higher potency, high ones lower potency. In turn, `COc1cc(C2C(C#N)=C(N)Oc3c2ccc2[nH]ccc32)cc(Br)c1OC` (stereo unspecified) yielded an IC50 in assay [4] of 500 nM.
By GI50 is commonly meant the concentration that inhibits growth by half. Low values mean more potent growth inhibition, high ones less potent growth inhibition. As to `CCOC(=O)C1=C(N)Oc2c(ccc3[nH]ccc23)C1c1cc(Br)c(OC)c(OC)c1` (stereo unspecified), the half-maximal effective concentration (EC50) is 3000 nM with HCT-116 [1], 3200 nM in the assay on T47D [2] and 2200 nM in the assay with SNU-398 [3]. Further, the results for the GI50 in the assay on SNU-398 [5], in the assay on T47D [6] and with HCT-116 [7] were 1600 nM, 3300 nM and 4300 nM, respectively.
Turning to `COC(=O)C1=C(N)Oc2c(ccc3[nH]ccc23)C1c1cc(Br)c(OC)c(OC)c1` (stereo unspecified), the concentration for a half-maximal effect (EC50) was determined as 660 nM in the assay on HCT-116 [1], 1400 nM in the assay on T47D [2] and 1000 nM in the assay on SNU-398 [3].
For `COc1cc(C2C(C#N)=C(NC(=O)Nc3ccccc3)Oc3cc(N(C)C)ccc32)cc(Br)c1OC` (stereo unspecified), the concentration giving a half-maximal response (EC50) with HCT-116 [1] stood at 84 nM; with T47D [2], 68 nM; in the assay with SNU-398 [3], 93 nM.
For the compound `COc1cc(C2C(C#N)=COc3c2ccc2c3ccn2C)cc(Br)c1OC` (stereo unspecified), the values for the EC50 in the assay on HCT-116 [1], in the assay on T47D [2] and in the assay on SNU-398 [3] were 38 nM, 29 nM and 34 nM, respectively. The compound further had an IC50 in assay [4] of less than 500 nM. Also, the concentration for 50% growth inhibition (GI50) with SNU-398 [5] turned out to be 4 nM; in the assay on T47D [6] it was 6 nM; in the assay with HCT-116 [7], 6 nM.
As to `COc1cc(C2C(C#N)=COc3cc(N(C)C)ccc32)cc(Br)c1OC` (stereo unspecified), the EC50 was determined as 93 nM in the assay on HCT-116 [1], 65 nM with T47D [2] and 77 nM in the assay with SNU-398 [3]. The GI50 with SNU-398 [5] was found to be 17 nM; with T47D [6] it was 66 nM; in the assay with HCT-116 [7], 51 nM.
Take `COc1cc(C2C(C#N)=COc3c2ccc2[nH]ccc32)cc(Br)c1OC` (stereo unspecified): the EC50 with HCT-116 [1] was determined as 66 nM; in the assay with T47D [2], 47 nM; in the assay on SNU-398 [3], 52 nM. Besides, in assay [4], the IC50 was less than 500 nM. The GI50 with SNU-398 [5] is 34 nM; with T47D [6] it was 73 nM; in the assay on HCT-116 [7], 53 nM.
`N#CC1=C(N)Oc2c(ccc3[nH]ccc23)C1c1ccccc1` (stereo unspecified): the EC50 in the assay with T47D [2] turned out to be 270 nM. For the same compound, in assay [4], the IC50 was found to be 3000 nM.
For the compound `CCn1ccc2c3c(ccc21)C(c1cc(Br)c(OC)c(OC)c1)C(C#N)=CO3` (stereo unspecified), the concentration giving a half-maximal response (EC50) is 150 nM in the assay on HCT-116 [1], 70 nM with T47D [2] and 87 nM with SNU-398 [3].
